According to publication PMC9119696 (Nature chemical biology, 2021):

Experiments:
PATU-8988T cells = assay: Cell cycle analysis; type: cell-based; conditions: 2.5 μM, 4 days
Summary of the method: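 PATU-8988T cells treated 4 days with DMSO (0.1%), test compound or a non-covalent analogue (each 2.5 µM), with medium replaced on day 3; run in triplicate or more. Pulsed with 10 µM BrdU for 1 h, then fixed in 70% ethanol and denatured in 2 M HCl/0.5% Triton X-100 (30 min, RT). Neutralised with 0.1 M Na2B4O7 pH 8.5 and stained overnight at 4 °C with anti-BrdU-FITC. Counterstained with propidium iodide plus RNase A (each 50 µg ml-1) and analysed by FACS.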

PATU-8988T WT Pin1 cells = assay: 3D Matrigel dome antiproliferative assay; type: cell-based; conditions: 1 μM, 9-day treatment
Summary of the method: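 1,000 cells per Matrigel dome, one dome per well, left 15 min at 37 °C to solidify. Medium with test compound renewed every 3 days. After 9 days, 3D CellTiter-Glo was added and the plate shaken 1 h at room temperature before reading luminescence. n = 9 biological replicates per condition.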

GST-Pin1 = GST-Pin1 (Homo sapiens, UniProt Q13526); assay: Competitive fluorescence polarization; type: binding; conditions: 14 h incubation with recombinant full-length Pin1
GST-Pin1, sequence (Q13526 whole entry): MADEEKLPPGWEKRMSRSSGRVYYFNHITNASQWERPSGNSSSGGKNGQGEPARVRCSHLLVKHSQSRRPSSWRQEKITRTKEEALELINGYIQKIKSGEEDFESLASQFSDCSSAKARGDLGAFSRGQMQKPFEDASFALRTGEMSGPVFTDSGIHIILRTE
Summary of the method: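 GST-Pin1 (250 nM) preincubated 14 h at 4 °C with compound and 5 nM N-terminal fluorescein-labelled peptide probe (Bth-D-pThr-Pip-Nal). Buffer: 10 mM HEPES, 10 mM NaCl, 1% glycerol pH 7.4, 10 µg ml-1 BSA, 0.01% Tween-20, 1 mM DTT. Ki calculated from probe concentration, 85% probe bound and Pin1 concentration. Kinact from dose- and time-dependent runs. n = 3 samples ± s.e.m.; 2 experiments.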

Pin1 = assay: Live cell competition pulldown; type: cell-based; conditions: PATU-8988T or HCT116 cells, 5 h
Summary of the method: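 2.5 million cells per 10-cm plate, dosed next day with DMSO or test compound (5 h, or as indicated). Cells washed in cold PBS, scraped and lysed in HEPES pH 7.4/NP-40 buffer with TCEP. Lysate (500 µg) incubated with desthiobiotin probe (1 µM, 1 h, 4 °C), then streptavidin agarose (1.5 h, 4 °C). Pin1 pulldown detected by immunoblot.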

## CC(=O)N(CC(C)(C)C)C1CCS(=O)(=O)C1 (stereo not shown) [Sulfopin-AcA]
PATU-8988T cells
  cells in S phase: did not show this effect
PATU-8988T WT Pin1 cells
  antiproliferative activity in 3D Matrigel domes: showed no effect in any of the tested systems
GST-Pin1
  competition in FP assay: inactive
Pin1
  competition of Pin1 pulldown by DTB probe: unable to outcompete Pin1 pulldown
